Only some compounds are listed: those with a hit (about 2.7% of all), similar ones and a draw of the others.
OX1R antag-1: human HCRTR1 antagonism; inhibition, % at 5 µM; CHO/OX1R cells, Fluo-8 calcium fluorescence, orexin A; AID 434989; 330,000 compounds, 0.43% hits; O43613;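 active = inhibition above its plate's threshold, mean inhibition of all tested compounds on the plate plus 3 SD, cut at about 37% in these data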
V1aR counter: activates human V1a receptor in oxytocin agonist counter-screen. P37288. activation, % at 3 µM. CHO-V1R cells, Fluo-8 calcium fluorescence, agonist mode; 0% DMSO, 100% 3 nM vasopressin. 320,000 compounds, 0.25% hits;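 active = activation above the mean activation of all tested compounds plus 3 SD, per screening run, cut at about 20% in these data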;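 also: signal is peak over basal fluorescence ratio across a 100 second FLIPR read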
OXTR agonist: human OXTR agonism; CHO-OTR cells, Fluo-8 calcium fluorescence; normalized: DMSO 0%, oxytocin 100%; 320,000 compounds, 0.32% hits; activation, % at 3 µM;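 active = activation above the mean of all tested compounds plus 3 SD, cutoff set per screening run, cut at about 20% in these data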;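 also: peak over basal fluorescence ratio from a 100 s FLIPR kinetic read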
Target sequence (P30559 whole entry, looked up): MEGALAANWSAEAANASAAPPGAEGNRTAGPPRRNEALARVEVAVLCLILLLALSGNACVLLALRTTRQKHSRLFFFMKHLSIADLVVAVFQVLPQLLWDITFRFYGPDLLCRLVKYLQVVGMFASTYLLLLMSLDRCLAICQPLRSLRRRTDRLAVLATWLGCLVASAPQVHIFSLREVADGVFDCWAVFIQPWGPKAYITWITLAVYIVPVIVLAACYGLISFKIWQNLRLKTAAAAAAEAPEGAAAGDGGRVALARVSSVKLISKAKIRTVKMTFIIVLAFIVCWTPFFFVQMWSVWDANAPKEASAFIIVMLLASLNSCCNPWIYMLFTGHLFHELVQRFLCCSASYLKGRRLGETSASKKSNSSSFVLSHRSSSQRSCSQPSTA
CHO parental Ca: signal in parental CHO cells, OX1R antagonist counter-screen | parental CHO-K1, ATP-induced calcium, Fluo-8 fluorescence | inhibition, % at 5.6 µM | 330,000 compounds, 0.63% hits;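 active = inhibition above that plate's mean sample inhibition plus 3 SD, cut at about 26% in these data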
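Test system: parental CHO cells; detection: calcium-sensitive Fluo-8 fluorescence; evaluation: percent inhibition of calcium signal; also added: ATP as calcium-mobilizing challenge; repeats: one well per compound; control set: ATP-challenged DMSO wells low, unchallenged DMSO wells high; compound: single nominal dose of 5.6 µM per compound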
OX1R antag-2: blocks the human orexin 1 receptor; OX1R-expressing cells, FRET antagonist read-out; inhibition, % at 6.6 µM; 330,000 compounds, 1.8% hits; in the data active = inhibition mostly above about 38%, no sharp cut-off; inactive = mostly below about 40%
OXTR potentiator: potentiates the human oxytocin receptor response; P30559; CHO-OTR cells, Fluo-8 calcium fluorescence, potentiator mode; 0% = oxytocin EC15, 100% = EC100; activation, % at 3 µM; 320,000 compounds, 0.061% hits;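 active = activation above that plate's cutoff, the mean activation of tested compounds plus 3 SD, cut at about 6.6% in these data, passing the limit was not always enough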
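Assay system: CHO cell line stably expressing human OTR. Reagent: EC15 oxytocin agonist. Dosing: single dose, 3.0 µM nominal final compound concentration. Timing: compound 6 min at room temperature before oxytocin, 100 s read. Signal: kinetic Fluo-8 calcium fluorescence. Controls: oxytocin EC15 low and EC100 high.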
OX1R HTRF confirm: confirmation of human orexin 1 receptor antagonists, HTRF format; shares compounds with OX1R antag-2; OX1R-expressing cells, HTRF antagonist assay; inhibition, % at 6.6 µM; 1,800 compounds, 49% hits; in the data active = inhibition above about 55%;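 also: CHO cells expressing OX1R stimulated with orexin A at about EC80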
CHO-K1 HTRF cnt: counter-screen for OX1R antagonists: effect in parental CHO-K1 cells; inhibition, % at 6.6 µM; HTRF counterscreen; 1,800 compounds, 48% hits; shares compounds with OX1R antag-2; AID 493232; in the data active = inhibition above about 17%
Of the large screens only hits and unclear results are named; the others gave an inactive call (follow-up assays come after a bar, where shown).

COc1ccc(C(=O)Nc2ccc3ccccc3n2)cc1OC	OX1R antag-2 77.2 | OX1R HTRF confirm 78.0 | CHO-K1 HTRF cnt inactive
N#Cc1cc([N+](=O)[O-])ccc1Oc1ccc(-c2nnco2)cc1	OX1R antag-2 78.7 | OX1R HTRF confirm inactive | CHO-K1 HTRF cnt 42.4
N#Cc1ccc(Cl)cc1NC(=O)CSc1cccc[n+]1[O-]	none
Cn1cc(/C=N\O)nc2c(=O)n(-c3ccccc3)c(=O)nc1-2	OX1R antag-2 78 | OX1R HTRF confirm 68 | CHO-K1 HTRF cnt 89
CC(C)c1nc2c(s1)CCc1onc(-c3cccc([N+](=O)[O-])c3)c1-2	none
CN(CC(=O)Nc1cccc(F)c1)C(=O)c1ccccc1Cc1ccccc1	none
Cn1cc(Cl)c(C(=O)N/N=C/c2ccc3c4c(cccc24)CC3)n1	OX1R antag-2 91.5 | OX1R HTRF confirm 83.9 | CHO-K1 HTRF cnt inactive
NC(=O)c1ccc(NC(=O)CN2CCN(Cc3ccccc3)CC2)cc1	none
N#CC(C#N)=Cc1c[nH]c(=O)c(C#N)c1Nc1ccccc1	OX1R antag-2 88.0 | OX1R HTRF confirm inactive | CHO-K1 HTRF cnt 62.1
CSc1nc2ccc(NC(=O)c3cc4ccccc4o3)cc2s1	OX1R antag-2 83.7 | OX1R HTRF confirm 91.0 | CHO-K1 HTRF cnt inactive
Cc1c(CCOC(=O)c2cc([N+](=O)[O-])cc([N+](=O)[O-])c2)sc[n+]1CCCCS(=O)(=O)[O-]	OX1R antag-2 174 | OX1R HTRF confirm 72 | CHO-K1 HTRF cnt 85
c1ccc(N2CCN(c3ncnc4c3oc3ccccc34)CC2)cc1	OX1R antag-2 90 | OX1R HTRF confirm 65 | CHO-K1 HTRF cnt inactive
CN(CCO)c1cc(N2CCN(C(=O)c3ccco3)CC2)c2nonc2c1[N+](=O)[O-]	OX1R antag-2 107 | OX1R HTRF confirm inactive | CHO-K1 HTRF cnt 48
Cc1cc(C)c(C)c(S(=O)(=O)NCC(=O)Nc2ccc(F)cc2)c1C	none
CS(=O)(=O)c1ccc(S(=O)CC(=O)Oc2ccc(Cl)cc2)c([N+](=O)[O-])c1 (configuration not stated)	OX1R antag-2 116.3 | OX1R HTRF confirm inactive | CHO-K1 HTRF cnt 38.0
O=[N+]([O-])c1c(Nc2ccccc2O)cc(N2CCOCC2)c2nonc12	OX1R antag-2 80 | OX1R HTRF confirm inactive | CHO-K1 HTRF cnt 34
CC(=O)c1ccccc1NC(=O)COC(=O)/C=C/c1cccs1	none
O=C(Cc1ccccc1[N+](=O)[O-])NNC(=O)c1ccncc1	none
O=C(COc1ccccc1)N1CCN(C(=O)c2ccccc2F)CC1	none
CC(=O)c1ccc(OCCCC(=O)N(CCC2=CCCCC2)c2c(N)n(Cc3ccccc3)c(=O)[nH]c2=O)cc1	none
CCN(CC)C(=O)CSc1nnc2nnc3cc(C)ccc3n12	OX1R antag-2 91 | OX1R HTRF confirm 60 | CHO-K1 HTRF cnt 103
CC[C@]12c3[nH]c4cc(CCC(=O)N(C)C)ccc4c3CCN1C(=O)[C@@H](CC(=O)NCCc1ccccn1)C[C@@H]2C(=O)N1CCN(C(=O)C2CC2)CC1	none (no result: V1aR counter, OXTR agonist, OXTR potentiator)
COc1ccc(/C=C2\SC(=S)N(CCC(=O)N3CCCCC3)C2=O)cc1	none
COc1ccccc1CCC(=O)N1CCN(S(=O)(=O)c2cccc(F)c2)CC1	none
COc1ccc(C(=O)CC(=O)C(=O)Nc2ccc(C)c(Cl)c2)cc1	none
CN1CCN(C(=O)Nc2ccccc2)CC1	OX1R antag-2 91.5 | OX1R HTRF confirm inactive | CHO-K1 HTRF cnt inactive
O=c1cc(CSc2ccc(Cl)cc2)nc(-c2ccccn2)[nH]1	none
O=C(N/N=C/c1ccco1)c1cc(C2CC2)[nH]n1	none
COc1ccc(-c2csc(Nc3ncccc3C)n2)cc1OC	OX1R antag-2 84 | OX1R HTRF confirm 73 | CHO-K1 HTRF cnt inactive
O=C(CN1CCN(C(C(=O)Nc2ccc(F)cc2)c2ccccc2)CC1)NC1CC1 (configuration not stated)	none
O=C1C=C(Nc2ccc(O)cc2)C(=O)c2ccccc21	OX1R antag-2 79 | OX1R HTRF confirm inactive | CHO-K1 HTRF cnt 25
CS(=O)(=O)c1nc(-c2ccc(Br)cc2)n[nH]1	none
